Measured values: publication PMC2034471 (Nucleic Acids Research, 2007)
Ends that are not written are not given here. Me2 = dimethylated (lysine)

What was measured:
ScRad9[754–947] = test: NMR titration of ScRad9[754–947] with histone peptides; type: binding, Saccharomyces cerevisiae; settings: ^1H-^15N HSQC, 600 MHz; protein 0.2–0.5 mM; 50 mM MES pH 6, 50 mM NaCl
Method in brief: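 15N-labelled protein (0.2–0.5 mM) in 50 mM MES pH 6, 50 mM NaCl, 1 mM EDTA, 1 mM NaN3, protease inhibitors, TSP reference. Methyl-lysine H3-K79 and H4-K20 tail peptides titrated to 9-, 7-, 5- or 2-fold molar excess. Weighted shift |Δδ1H| + 0.1×|Δδ15N| plotted against ligand concentration; Kd fitted from the curves.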

[1] = system: mouse 53BP1 tudor fragment (1463–1617); test: isothermal titration calorimetry; type: binding; settings: 30°C; for Ka (ITC): 50 mM Tris/HCl pH 7.2, 50 mM NaCl, protein 18–33 µM, one-site model; for TΔS / ΔG / ΔH: ITC; for TΔS / ΔG: pH 7.2; for ΔH: pH 7.2, one-site model
Method in brief: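 Protein in the cell titrated with H4-K20me2 or H4K20me2-long peptide, generally 10–15 times more concentrated, both equilibrated in the same buffer, by automatic 5–10 µl injections. The first 2 µl injection was excluded. Peaks were integrated and baseline-corrected. Heat of dilution was taken from peptide injected into buffer. One-site fitting gave n, Ka and ΔH.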

[2] = system: rad9Δ cells complemented with rad9ΔTudor allele; test: resistance of yeast cells to genotoxic stress, spot test; type: cell-based, Saccharomyces cerevisiae; settings: 10-fold serial dilutions on YPD plates with drug; versus wild-type RAD9
Method in brief: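 The rad9Δ-L157 full RAD9 deletion strain carried a URA3 YCp50 plasmid: empty, wild-type RAD9 under its own promoter, or RAD9 lacking tudor aa 754–947. Overnight YPD cultures were diluted to OD 0.1 and grown 4–5 h. Tenfold dilutions were spotted on YPD ± camptothecin or 4-nitroquinoline 1-oxide, or plates given UV (120 J/m2) or X-rays (150 Gy, 2.5 Gy/min).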

[3] = target: Mm53BP1[1463–1617] (mouse) (UniProt P70399); test: NMR titration
H3 from calf thymus = test: GST-pulldown, binding to histone H3; settings: calf thymus H3, immunoblotting after elution from beads; data not shown
[4] = system: single-stranded and double-stranded DNA; settings: EMSA; human 53BP1; ref [33]; cited from earlier work
[5] = aggregation / stability of Rad9 fragments in solution; type: physicochemical
DNA = test: surface plasmon resonance, DNA binding; settings: versus wild-type ScRad9[754–931]; data not shown
histone H3 = settings: GST fusion; ref [16],[32]; cited from earlier work
Mm53BP1[1463–1617] = Mm53BP1[1463–1617] (mouse, UniProt P70399 1463-1617); test: ITC
[6] = system: 146 bp double-stranded DNA; test: EMSA, 146 bp ds DNA; type: binding; settings: DNA 26 nM, 2- to 128-fold molar excess of protein
Method in brief: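 146 bp fragment made by PCR on a pUC(357.4) digest template and 5′-end labelled with 32P-ATP/T4 polynucleotide kinase at 37°C. Protein fragments incubated with labelled DNA for 2 h at 22°C in 50 mM Tris–HCl pH 8.0, 1 mM EDTA, 1 mM AEBSF, 1 mM DTT, 50 mM NaCl, 0.1% triton X-100. Resolved on pre-run 6% native polyacrylamide (29:1) in 0.5× TEG at 70 V. Complexes detected by autoradiography of dried gels at –80°C.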

10 bp oligonucleotide = settings: NMR; ref [15]; cited from earlier work

KRHRK*VLRD [metazoan H4K20me2]
binding to ScRad9[754–947] (^1Hn and ^15N chemical shifts) (ScRad9[754–947]): cannot bind | Ka (ITC) [1]: 130000 ± 16000 M⁻¹ | TΔS [1]: 4.9 kcal/mol | ΔG [1]: –7.1 kcal/mol | ΔH [1]: –2.2 ± 0.1 kcal/mol

O=[N+]([O-])c1cc[n+]([O-])c2ccccc12 [4-nitroquinoline 1-oxide]
sensitivity of rad9ΔTudor cells to DNA damage [2]: hypersensitivity to DNA damage

H3-K79me2 peptide
Kd [3]: 1500 µM

GKGGAKRHRK*VLRDNIQGK [H4-K20me2-long]
Ka (ITC) [1]: 110000 ± 16000 M⁻¹ | TΔS [1]: 4.6 kcal/mol | ΔG [1]: –6.9 kcal/mol | ΔH [1]: –2.3 ± 0.1 kcal/mol

CC[C@@]1(O)C(=O)OCc2c1cc1n(c2=O)Cc2cc3ccccc3nc2-1 [camptothecin]
sensitivity of rad9ΔTudor cells to DNA damage [2]: hypersensitivity to DNA damage which was particularly pronounced

KRHRK*ILRD [yeast H4K20me2]
binding to ScRad9[754–947] (^1Hn and ^15N chemical shifts) (ScRad9[754–947]): cannot bind

B1: GST-ScRad9[754–947]: GST fusion of ScRad9[754–947] (protein)
chain: GKDSKEQSYVFPEGIRTADNSFLSKDDIIFGNAVWCQYTWNYKFYPGILLEVDTNQDGCWIYFETGRSLTKDEDIYYLDIRIGDAVTFDGNEYVVVGLECRSHDLNIIRCIRGYDTVHLKKKNASGLLGKRTLIKALSSISLDLSEWAKRAKIILEDNEKNKGDAYRYLRHPIRGRKSMTNVLSPKKHTDDEKD
modifications: left off: GST, end not stated, kept
H3 captured in GST-pull-down (H3 from calf thymus): not together

B2: fragments 1319–1480: human 53BP1 fragment 1319–1480 containing the RG-rich stretch (protein, UniProt Q12888 1319-1480, looked up, fragment)
chain: TSLSAMHSSGSSGKGAGPLRGKTSGTEPADFALPSSRGGPGKLSPRKGVSQTGTPVCEEDGDAGLGIRQGGKAPVTPRGRGRRGRPPSRTTGTRETAVPGPLGIEDISPNLSPDDKSFSRVVPRVPDSTRRTDVGAGALRRSDSPEIPFQAAAGPSDGLDAS
interaction with DNA in vitro [4]: interact with single-stranded and double-stranded DNA in vitro

B3: ScRad9[754–931]: shorter fragment 754–931 of S. cerevisiae Rad9 (protein, UniProt P14737 754-931, looked up, fragment)
chain: GKDSKEQSYVFPEGIRTADNSFLSKDDIIFGNAVWCQYTWNYKFYPGILLEVDTNQDGCWIYFETGRSLTKDEDIYYLDIRIGDAVTFDGNEYVVVGLECRSHDLNIIRCIRGYDTVHLKKKNASGLLGKRTLIKALSSISLDLSEWAKRAKIILEDNEKNKGDAYRYLRHPIRGRKS
aggregation propensity / rate relative to ScRad9[754–947] [5]: same aggregation propensity

B4: ScRad9[754–931,C789A,C812S,C853S] (protein, UniProt P14737 754-931, looked up, variant C789A C812S C853S)
chain: GKDSKEQSYVFPEGIRTADNSFLSKDDIIFGNAVWAQYTWNYKFYPGILLEVDTNQDGSWIYFETGRSLTKDEDIYYLDIRIGDAVTFDGNEYVVVGLESRSHDLNIIRCIRGYDTVHLKKKNASGLLGKRTLIKALSSISLDLSEWAKRAKIILEDNEKNKGDAYRYLRHPIRGRKS
DNA-binding capacity by surface plasmon resonance (DNA): looses the DNA-binding capacity | aggregation propensity / rate relative to ScRad9[754–947] [5]: 1.5 times faster

B5: 1480–1616: human 53BP1 fragment 1480–1616 containing the tudor region (protein, UniProt Q12888 1480-1616, looked up, fragment)
chain: SSPGNSFVGLRVVAKWSSNGYFYSGKITRDVGAGKYKLLFDDGYECDVLGKDILLCDPIPLDTEVTALSEDEYFSAGVVKGHRKESGELYYSIEKEGQRKWYKRMAVILSLEQGNRLREQYGLGPYEAVTPLTKAAD
interaction with DNA in vitro [4]: interact with single-stranded and double-stranded DNA in vitro

B6: GST-ScRad9[750–917]: Rad9 construction reported by two different groups; stability by NMR tested here (protein, UniProt P14737 750-917, looked up, fragment)
chain: ETGSGKDSKEQSYVFPEGIRTADNSFLSKDDIIFGNAVWCQYTWNYKFYPGILLEVDTNQDGCWIYFETGRSLTKDEDIYYLDIRIGDAVTFDGNEYVVVGLECRSHDLNIIRCIRGYDTVHLKKKNASGLLGKRTLIKALSSISLDLSEWAKRAKIILEDNEKNKGD
modifications: GST tag
NMR signal lost ([5]; after 2.5 h at 30°C): 40% | capture of histone H3 (histone H3): capture of histone H3

KRHRK(Me2)VLRD [Metazoan H4-K20me2 peptide]
Ka (Mm53BP1[1463–1617]): 130000 M⁻¹ | Kd (Mm53BP1[1463–1617]): 7.7 µM | dH (Mm53BP1[1463–1617]): -2.2 ± 0.1 kcal/mol | stoichiometry N (Mm53BP1[1463–1617]): 1

B7: Mm53BP1[1463–1617]: mouse 53BP1 fragment 1463–1617, tandem tudor region (protein)
chain: PFQAATGSSDGLDSSSSGNSFVGLRVVAKWSSNGYFYSGKITRDVGAGKYKLLFDDGYECDVLGKDILLCDPIPLDTEVTALSEDEYFSAGVVKGHRKESGELYYSIEKEGQRKWYKRMAVILSLEQGNRLREQYGLGPYEAVTPLTKAADISLD
interaction with 146 bp ds DNA by gel retardation [6]: could not detect any interaction | affinity for 10 bp oligonucleotide, in words (10 bp oligonucleotide): millimolar affinity interaction

GKGGAKRHRKVLRDNIQGK (K* dimethylated (K20, tenth residue of the peptide)) [Metazoan H4-K20me2-long peptide]
Ka (Mm53BP1[1463–1617]): 110000 M⁻¹ | Kd (Mm53BP1[1463–1617]): 8.8 µM | dH (Mm53BP1[1463–1617]): -2.3 ± 0.1 kcal/mol | stoichiometry N (Mm53BP1[1463–1617]): 1
